# TRPC4 PAM: TRPC4 (mouse) allosteric potentiation | Q9QUQ5 | AID 2227 | B-score at 10 µM | HEK293 TRPC4beta/mu-opioid, DAMGO EC20, Fluo-4 Ca2+ flux; active compounds read high | 310,000 tested, 0.42% active;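 active = B-score of calcium response area above 5 SD of library B-scores, with initial fluorescence ratio within 5 SD of library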;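 also: B-score of integrated fluorescence ratio over time as area under calcium response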
# Target sequence (Q9QUQ5 whole entry, looked up): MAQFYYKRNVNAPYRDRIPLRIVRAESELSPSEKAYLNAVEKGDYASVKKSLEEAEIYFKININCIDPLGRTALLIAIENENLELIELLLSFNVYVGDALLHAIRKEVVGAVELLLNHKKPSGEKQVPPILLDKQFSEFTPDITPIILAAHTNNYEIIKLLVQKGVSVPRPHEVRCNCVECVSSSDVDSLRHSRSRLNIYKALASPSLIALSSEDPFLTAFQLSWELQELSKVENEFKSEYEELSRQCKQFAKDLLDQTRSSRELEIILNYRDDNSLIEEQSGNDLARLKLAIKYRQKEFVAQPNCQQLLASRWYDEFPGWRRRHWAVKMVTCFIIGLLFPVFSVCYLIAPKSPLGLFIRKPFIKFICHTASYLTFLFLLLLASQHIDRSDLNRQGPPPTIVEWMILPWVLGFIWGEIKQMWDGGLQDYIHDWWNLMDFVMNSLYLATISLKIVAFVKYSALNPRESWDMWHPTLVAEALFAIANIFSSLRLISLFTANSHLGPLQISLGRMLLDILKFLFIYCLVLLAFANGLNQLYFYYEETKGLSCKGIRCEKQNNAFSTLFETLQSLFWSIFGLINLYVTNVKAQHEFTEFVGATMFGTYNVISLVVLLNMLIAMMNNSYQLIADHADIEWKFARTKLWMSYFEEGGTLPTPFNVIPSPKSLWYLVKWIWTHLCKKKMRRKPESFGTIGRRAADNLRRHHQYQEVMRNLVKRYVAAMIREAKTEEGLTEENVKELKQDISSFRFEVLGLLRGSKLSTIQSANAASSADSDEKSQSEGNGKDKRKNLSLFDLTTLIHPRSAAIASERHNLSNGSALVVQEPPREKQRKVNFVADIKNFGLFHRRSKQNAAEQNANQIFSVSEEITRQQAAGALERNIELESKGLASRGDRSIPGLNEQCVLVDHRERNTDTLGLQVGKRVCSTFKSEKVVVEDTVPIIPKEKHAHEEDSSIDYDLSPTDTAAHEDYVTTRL
# TRPC4 act: opens the mouse TRPC4 cation channel. Q9QUQ5. HEK293 TRPC4beta/mu-opioid, Fluo4 calcium fluorescence; active compounds read high. B-score at 10 µM. 310,000 tested, 0.49% active. AID 2237;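 active = B-score above 5 SD of library B-scores, and initial fluorescence ratio not above library mean plus 5 SD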;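 also: positive B-score marks a calcium rise read as TRPC4 activation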
#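 Assay system: HEK293 stable line with TRPC4beta plus mu-opioid receptor; schedule: 45 min room-temperature Fluo4 loading, 110 s read; technique: kinetic Fluo4 calcium fluorescence; evaluation: integrated baseline-normalised fluorescence ratio, converted to per-well B score; controls: buffer (low) and maximal DAMGO (high)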
# TRPC6 act: mouse TRPC6 channel activation; Q61143; HEK293-TRPC6 membrane potential dye fluorescence; active compounds read high; B-score at 10 µM; 310,000 tested, 0.13% active; AID 2550;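 active = B-score of the integrated fluorescence ratio above library mean plus 3 SD, and starting fluorescence ratio within library mean plus 5 SD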;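 also: higher score means more depolarization so channel activation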
# TRPC6 inhibitor: inhibitors of mouse TRPC6 channel; AID 2553; B-score at 10 µM; Q61143; HEK293-TRPC6, membrane potential dye, ACh-evoked depolarization; active compounds read low; 310,000 tested, 1.1% active;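 active = B-score under library mean minus 3 SD, initial fluorescence not abnormally high, positive integrated signal ratio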;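 also: B-score derived from integrated fluorescence ratio over the kinetic read; more negative B-score means stronger inhibition of depolarization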
# TRPC4 block: TRPC4 (mouse) channel inhibition. 300,000 tested, 0.39% active. B-score at 10 µM. AID 2247. HEK293 TRPC4beta/mu-opioid, DAMGO-evoked Fluo4 calcium flux; active compounds read low. Q9QUQ5;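 active = B-score over 3 SD under the library average, no early fluorescence shift, positive overall ratio signal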
#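 Material: HEK293 cells with stable TRPC4beta plus mu-opioid receptor expression; probe or stimulus: DAMGO in two steps, submaximal then maximal; technique: Fluo4 calcium fluorescence by kinetic imaging, 5 s 1 Hz baseline; measure: integrated fluorescence ratio relative to baseline, converted to per-well B score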
# TRPC4 sel inh 2: second check of whether TRPC6 inhibitors also affect mouse TRPC4 | inhibition, % at 10 µM | AID 2776 | HEK293 TRPC4/MOR, membrane potential dye fluorescence; channel activated by saturating DAMGO dose | shares compounds with TRPC6 inhibitor | 920 tested, 42% active;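 active = compounds whose fluorescence signal differed from control wells by over 3 SD, either direction, in both duplicate plates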
# TRPC4 spec: mouse TRPC4 off-target activity of TRPC6 inhibitors; shares compounds with TRPC6 inhibitor; HEK293 TRPC4/mu-opioid, membrane potential fluorescence; activity change, negative = inhibition, % at 10 µM; 920 tested, 61% active;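 active = rise or fall in signal beyond 3 SD of buffer-only wells in both replicate plates, either sign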;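 also: integrated kinetic ratio of fluorescence range over baseline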
# HEK293 MPD ctr 2-1: parental HEK293 nonspecific activity of TRPC6 inhibitors, second screen | 920 tested, 31% active | shares compounds with TRPC6 inhibitor | signal change vs control, % at 10 µM | parental HEK293 membrane potential dye fluorescence; maximal acetylcholine challenge after compound addition;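 active = membrane potential signal moving either way by over 3 SD of the maximum-effect control, in both duplicate plates, meaning non-specific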
# HEK293 MPD ctr-1: checks TRPC6 inhibitor effects in parental HEK293 cells. shares compounds with TRPC6 inhibitor. parental HEK293 membrane potential dye fluorescence. membrane potential signal change, % at 10 µM. 920 tested, 60% active. AID 2780;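 active = membrane potential signal shifting up or down by more than 3 SD of buffer-only wells, on both duplicate plates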
# HEK293 MPD ctr-2: checks TRPC6 modulator effects in parental HEK293 cells. 2,400 tested, 51% active. membrane potential dye fluorescence. membrane potential signal change, % at 10 µM. AID 488924. shares compounds with TRPC6 inhibitor;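 active = membrane potential signal moves up or down beyond 5 SD from buffer-only wells, on both duplicate plates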
# HEK293 MPD ctr 2-2: parental HEK293 nonspecific activity of TRPC6 modulators, second screen; inhibition, % at 10 µM; membrane potential dye fluorescence; after compound, maximal acetylcholine stimulation; AID 488926; shares compounds with TRPC6 inhibitor; 2,400 tested, 14% active;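 active = membrane potential signal drops by more than 5 SD from the mean control signal, in both duplicate plates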;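 also: plate controls were acetylcholine ECmax control wells for no effect and buffer only wells for full effect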
# TRPC4 ctr mod: selectivity of TRPC6 modulators against mouse TRPC4. HEK293 TRPC4/mu-opioid, membrane potential fluorescence. shares compounds with TRPC6 inhibitor. 2,400 tested, 69% active. percent change from control (negative = decrease, positive = increase), % at 10 µM. AID 488927;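 active = membrane potential signal moved up or down beyond 5 SD of buffer control wells, in both duplicate plates, actives on both sides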;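 also: plate controls were assay buffer wells for no effect and DAMGO maximal-effect wells for full effect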
# TRPC4/MOR inh 2: second check of whether TRPC6 modulators also affect mouse TRPC4; 2,400 tested, 55% active; shares compounds with TRPC6 inhibitor; inhibition, % at 10 µM; AID 488928; HEK293 TRPC4/mu-opioid, membrane potential dye fluorescence; stimulated with maximal-effect DAMGO;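 active = drop in membrane potential signal beyond 5 SD of the control wells in both duplicate plates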;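 also: TRPC4 counter screen for TRPC6 hits run under conditions tuned for TRPC6 not TRPC4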
# TRPC6 block conf: confirmation of mouse TRPC6 inhibitors; shares compounds with TRPC6 inhibitor; HEK293-TRPC6, membrane potential dye, ACh-evoked depolarization; inhibition, % at 10 µM; 3,300 tested, 43% active;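 active = fluorescence ratio falls more than 5 SD below the full-stimulation control mean, in both duplicate runs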;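 also: integrated fluorescence ratio of peak minus minimum over baseline after agonist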
# TRPC6 act conf: mouse TRPC6 activator confirmation | shares compounds with TRPC6 inhibitor | HEK293-TRPC6 membrane potential dye fluorescence, FDSS | activation, % at 10 µM | 2,800 tested, 11% active;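 active = ratio signal rise beyond 5 SD above unstimulated control wells' mean, seen in both duplicate runs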;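 also: plate controls were buffer EC0 wells for no effect and acetylcholine ECmax response for full effect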
# The depositor's hits bear a star; i = inactive; . = not tested or not shown. Most compounds without a hit are left out; they make up all but 2.3% or so of the library.
SMILES,TRPC4 PAM,TRPC4 act,TRPC6 act,TRPC6 inhibitor,TRPC4 block,HEK293 MPD ctr-2,HEK293 MPD ctr 2-2,TRPC4 ctr mod,TRPC4/MOR inh 2,TRPC6 block conf,TRPC6 act conf,others
N#Cc1cc2cc3c(cc2nc1SCC(=O)N1CCOCC1)OCCO3,i,i,i,i,i,.,.,.,.,.,.,
CN1CCC=C(C(=O)N2c3ccccc3Sc3ccc(Cl)cc32)C1,i,i,i,-5.36*,i,118.0%*,i,15.5%*,38.5%*,41.0%*,.,
CN(C)S(=O)(=O)c1ccc(Cl)c(NC(=O)CN2CCCCCC2)c1,i,i,i,i,i,.,.,.,.,.,.,
Cc1ccc(-c2c[n+]3c(n2-c2ccccc2)SCC3)cc1,i,i,i,-5.41*,i,i,i,-11.0%*,i,i,i,
CCOC(=O)N1CCN(C(=O)Nc2cccc3ccccc23)CC1,i,i,i,i,i,.,.,.,.,.,.,
CCc1ccc2oc(-c3ccc(OC)cc3)cc(=Nc3c(C)n(C)n(-c4ccccc4)c3=O)c2c1,i,i,i,-7.84*,i,.,.,.,.,i,i,TRPC4 sel inh 2=i;TRPC4 spec=-13.0%*;HEK293 MPD ctr 2-1=i;HEK293 MPD ctr-1=-245.5%*
Cc1ccc(C(OCCN(C)C)c2cccc(C(F)(F)F)c2)cc1 (stereo not drawn),i,i,i,-5.44*,i,i,i,18.0%*,37.5%*,i,.,
Cc1cccn2c(=O)c3cc(C(=O)NCC4CCCO4)c(=N)n(C4CCCCC4)c3nc12 (stereo not drawn),i,i,i,i,i,.,.,.,.,.,.,
CCCCC1=CC2=C(c3ccco3)C(=O)C(C)(OC(=O)c3ccc(OC)cc3)C(=O)C2=CN1C1CCCCC1 (stereo not drawn),i,i,i,i,i,.,.,.,.,.,.,
CCN1CCN(c2nc3c(c(=O)n(C)c(=O)n3C)n2CCSc2nccc(C)n2)CC1,i,i,i,-12.1*,i,-284.0%*,118.0%*,-46.5%*,72.5%*,78.0%*,i,
Cc1[nH]nc(-c2ccc(O)cc2O)c1-c1ccc(Cl)cc1,i,i,i,-5.75*,-7*,-79.0%*,i,-22.5%*,80.5%*,i,i,
CCN(CC(=O)Nc1ccc(S(=O)(=O)N2CCCC2)cc1)Cc1ccccc1,i,i,i,i,i,.,.,.,.,.,.,
CN1CCN(c2ccc(S(=O)(=O)N3CCCCC3)cc2NC(=O)c2ccc(F)cc2F)CC1,16*,i,i,-9.02*,i,.,.,.,.,i,i,TRPC4 sel inh 2=70.0%*;TRPC4 spec=i;HEK293 MPD ctr 2-1=277.5%*;HEK293 MPD ctr-1=0.3%*
O=[N+]([O-])c1ccc(Oc2ccc(F)cc2)c2ccncc12,i,i,i,-5.06*,i,i,i,i,i,i,i,
CCOC(=O)c1c(C)[nH]c(C)c1S(=O)(=O)NCC1CCN(Cc2cccc(F)c2)CC1,i,i,i,i,i,.,.,.,.,.,.,
Cc1ccc(SCCNC(=S)Nc2cc(C)ccc2C)cc1,i,i,i,i,i,.,.,.,.,.,.,
CCCCN(CCCC)CC(O)CN(c1cc([N+](=O)[O-])ccc1OC)S(=O)(=O)c1ccccc1 (stereo not drawn),i,i,i,-10.1*,i,.,.,.,.,66.7%*,i,TRPC4 sel inh 2=28.5%*;TRPC4 spec=i;HEK293 MPD ctr 2-1=i;HEK293 MPD ctr-1=0.2%*
COC(=O)c1c(C)cc(C)n2c1nc1ccccc12,i,i,i,-6.81*,i,.,.,.,.,63.6%*,i,TRPC4 sel inh 2=i;TRPC4 spec=-20.1%*;HEK293 MPD ctr 2-1=i;HEK293 MPD ctr-1=-334.0%*
COC(=O)CSc1cccc2c1C(=O)CC2c1ccccc1 (stereo not drawn),i,i,i,-7.69*,i,.,.,.,.,i,.,TRPC4 sel inh 2=i;TRPC4 spec=1.9%*;HEK293 MPD ctr 2-1=i;HEK293 MPD ctr-1=3.3%*
CC(/C=C/c1cccc([N+](=O)[O-])c1)=N/NC(=O)c1cccnc1,i,i,i,-5.86*,i,i,i,i,i,i,i,
CCc1ccc(S(=O)(=O)/N=C2\C=C(Nc3ccc(C(=O)O)cc3)C(=O)c3ccccc32)cc1,i,i,i,-6.89*,i,-119.5%*,i,-26.0%*,68.0%*,36.0%*,i,
N/C(=N\OC(=O)C1CCCCC1)c1ccc(Cl)cc1,i,i,i,i,i,.,.,.,.,.,.,
O=C(Nc1ccc(S(=O)(=O)NCc2ccccc2)cc1)Nc1ccc2c(c1)OCO2,i,i,i,i,i,.,.,.,.,.,.,
COc1ccc(OCC(=O)Nc2ccccc2N2CCCCC2)cc1,i,i,i,i,i,.,.,.,.,.,.,
COc1ccc(C(C(=O)NC2CCCC2)N(C(=O)c2csnn2)C2CCCC2)cc1 (stereo not drawn),i,i,i,-6.31*,i,i,i,18.0%*,i,i,.,
CC(C)NC(=O)COc1ccc2c(c1)C(=O)CC(C)(C)O2,i,i,i,i,i,.,.,.,.,.,.,
CNC(=O)NC(=O)COC(=O)/C=C/c1cccc(Br)c1,i,i,i,-8.48*,i,.,.,.,.,i,i,TRPC4 sel inh 2=i;TRPC4 spec=i;HEK293 MPD ctr 2-1=i;HEK293 MPD ctr-1=i
CC(NC(=O)COc1ccc(N(C)S(=O)(=O)c2ccccc2)cc1)c1ccccc1 (stereo not drawn),i,i,i,i,i,.,.,.,.,.,.,
CCCN1CCN(C(=O)C2CCN(c3ncnc4c3nc3n4CCCCC3)CC2)CC1,i,i,i,i,i,.,.,.,.,.,.,
Cc1ccc(C(=O)Nc2cccc(N(C)S(C)(=O)=O)c2)cc1S(=O)(=O)Nc1ccccc1,i,i,i,-7.74*,i,.,.,.,.,i,i,TRPC4 sel inh 2=i;TRPC4 spec=i;HEK293 MPD ctr 2-1=i;HEK293 MPD ctr-1=i

# Screening data from PubChem BioAssay.
